Source: ChEMBL document CHEMBL1154317, “Discovery of a potent, metabolically stabilized resorcylic lactone as an anti-inflammatory lead” (Bioorg Med Chem Lett, 2009)
pIC50: −log10 of the molar value. Activity calls are given as the source filed them. No cut-off for these calls is given here.

Assays:
THP-1 = assay: Antiinflammatory activity in human THP1 cells assessed as inhibition of LPS-induced TNFalpha production by PLAP reporter assay; type: functional, cell-based
Summary of the method: (§1)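 Stably transfected PLAP reporter lines (TNFα-promoter/5'-UTR-PLAP in THP-1-33; β-actin-promoter-PLAP in B164), kept in RPMI1640 with 10% heat-inactivated endotoxin-free FBS and G418 1 mg/mL. Seeded at 1.0×10^4 cells/well, preincubated with compound 30 min, then stimulated with LPS 100 ng/ml (E. coli 0127:B08 or 011:B4). After 24-48 h, supernatant alkaline phosphatase activity read; IC50 reported.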

[1] = Antiinflammatory activity in human B164 cells assessed as inhibition of LPS-induced Actin production by PLAP reporter assay; type: functional, cell-based; summary of the method: as §1
[2] = Metabolic stability in mouse plasma after 2 hrs; type: ADME, cell-free; conditions: read-out: Stability
Summary of the method: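 Compound at 50 μg/ml or 50 μM in freshly prepared heparinized mouse blood, incubated at 37 °C for 0, 30 and 120 min. Each sample extracted with MeOH containing 0.2% perchloric acid. Analyzed by reverse-phase HPLC, 30% acetonitrile in KH2PO4 buffer pH 3.5. Parent peak area at each time expressed as % of the 0 min area.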

U-937 [3] = assay: Antiinflammatory activity in human U937 cells assessed as inhibition of LPS-induced TNFalpha production by ELISA; type: functional, cell-based
U-937 [4] = assay: Antiinflammatory activity in human U937 cells assessed as inhibition of LPS-induced Actin production by ELISA; type: functional, cell-based
Mus musculus [5] = organism: Mus musculus; assay: Antiinflammatory activity in mouse assessed as inhibition of LPS-induced IL6 production; type: functional, organism-based
Summary of the method: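 Mice given compound together with LPS by tail-vein injection in 10% cyclodextrin. Blood collected 3 h later and plasma IL-6 measured by ELISA. Mean with SEM, n = 6-8. Compared against the LPS-treated control group by Dunnett's post hoc test, P<0.05.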

[6] = Half life in BALB/c mouse at 3 mg/kg, iv; type: ADME, organism-based; design: route intravenous, dose 3 mg/kg; conditions: in vivo
Summary of the method: (§2)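 Single intravenous dose given to BALB/c mice. Parent drug levels were measured in plasma over time after dosing. CL, VDss, t1/2 and AUC were derived from these plasma levels. AUC is reported normalised to dose, […].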

[7] = Volume of distribution at steady state in BALB/c mouse at 3 mg/kg, iv; type: ADME, organism-based; design: dose 3 mg/kg, route intravenous; conditions: in vivo, read-out: Vdss; summary of the method: as §2
Mus musculus [8] = assay: Normalised AUC in BALB/c mouse at 3 mg/kg, iv; type: ADME, organism-based; design: dose 3 mg/kg, route intravenous; conditions: in vivo; summary of the method: as §2
[9] = Clearance in BALB/c mouse at 3 mg/kg, iv; type: ADME, organism-based; design: dose 3 mg/kg, route intravenous; conditions: in vivo; summary of the method: as §2

SMILES	pIC50 (THP-1)	pIC50 [1]	further results
COc1cc(O)c2c(c1)/C=C/C[C@H](O)[C@H](O)C(=O)/C=C\C[C@@H](C)OC2=O	5.98	5.15	
CC[C@H]1C/C=C\C(=O)[C@@H](O)[C@@H](O)C/C=C/c2cc(OC)cc(O)c2C(=O)O1	7.23	5.61	
COc1cc(O)c2c(c1)/C=C/C[C@H](O)[C@H](O)/C=C\[C@@H](C)COC2=O	6.69	< 5.00	
CC[C@@H]1C/C=C\C(=O)[C@@H](O)[C@@H](O)C/C=C/c2cc(OC)cc(O)c2C(=O)O1	5.28	5.07	
COc1cc(O)c2c(c1)/C=C/C[C@H](O)[C@H](O)C(=O)C1CC1OC2=O (stereo not given in full)	< 5.00	< 5.00	
COc1cc(O)c2c(c1)/C=C/C[C@H](O)[C@H](O)/C=C\[C@H](C)[C@@H](C)OC2=O	< 5.00	< 5.00	
COc1ccc(CO[C@@H]2/C=C\C(=O)[C@@H](O)[C@@H](O)C/C=C/c3cc(OC)cc(O)c3C(=O)O[C@H]2C)cc1	6.05	< 5.00	
COc1cc(O)c2c(c1)/C=C/C[C@H](O)[C@H](O)C(=O)/C=C\[C@H](OC)[C@H](C)OC2=O	6.62	5.12	remaining at 2 h [2]: 25%
COc1cc(O)c2c(c1)/C=C/C[C@H](O)[C@H](O)/C=C(\F)[C@@H](C)[C@H](C)NC2=O	6.70	< 5.00	
COc1cc(O)c2c(c1)/C=C/C[C@@H](O)[C@@H](O)C(=O)/C=C\C[C@@H](C)OC2=O	5.58	5.30	
COc1cc(O)c2c(c1)/C=C/C[C@H](O)[C@H](O)C(=O)/C=C\C[C@H](c1ccccc1)OC2=O	5.43	5.36	
COc1cc(O)c2c(c1)/C=C/C[C@H](O)[C@H](O)C(=O)/C=C\[C@@H]1CCC[C@@H]1OC2=O	6.18	5.52	remaining at 2 h [2]: 77%
COc1cc(O)c2c(c1)/C=C/C[C@H](O)[C@H](O)/C=C\[C@@H](C)CNC2=O	6.59	< 5.00	
COc1cc(O)c2c(c1)/C=C/C[C@H](O)[C@H](O)/C=C\[C@H](C)[C@H](C)OC2=O	5.94	< 5.00	
CC[C@@H]1/C=C\[C@@H](O)[C@@H](O)C/C=C/c2cc(OC)cc(O)c2C(=O)O[C@H]1C			inhibition (U-937 [3]): inactive; inhibition (U-937 [4]): inactive
COc1cc(O)c2c(c1)/C=C/C[C@H](O)[C@H](O)C(=O)/C=C\C[C@H](C(F)(F)F)OC2=O	7.51	5.88	
COc1cc(O)c2c(c1)/C=C/C[C@H](O)[C@H](O)C(=O)/C=C\[C@H]1CCC[C@H]1OC2=O	5.40	< 4.52	remaining at 2 h [2]: 34%
COc1cc(O)c2c(c1)/C=C/C[C@H](O)[C@H](O)C(=O)/C=C\[C@@H](C)[C@H](C)OC2=O	6.87	< 5.00	inhibition (Mus musculus [5]): Active; remaining at 2 h [2]: > 80%; half-life [6]: 3.44 h; Vd [7]: 1.69 L/kg; AUC/dose (Mus musculus [8]): 181 ng·h/mL/(mg/kg); clearance [9]: 91.8 mL/min/kg
COc1cc(O)c2c(c1)/C=C/C[C@H](O)[C@H](O)/C=C\[C@@H](CC(F)(F)F)[C@H](C)OC2=O	5.05	< 5.00	
COc1cc(O)c2c(c1)/C=C/C[C@H](O)[C@H](O)C(=O)/C=C\CCOC2=O	7.16	5.55	
COc1cc(O)c2c(c1)/C=C/C[C@H](O)[C@H](O)/C=C\C(C)(C)COC2=O	< 5.00	< 5.00	
COc1cc(O)c2c(c1)/C=C/C[C@H](O)[C@H](O)C(=O)/C=C\C[C@H](C)OC2=O	7.96	5.62	remaining at 2 h [2]: 2%; half-life [6]: 0.05 h; Vd [7]: 3.3 L/kg; AUC/dose (Mus musculus [8]): 23.8 ng·h/mL/(mg/kg); clearance [9]: 710 mL/min/kg
COc1cc(O)c2c(c1)/C=C/C[C@H](O)[C@H](O)/C=C\[C@@H](Cc1ccccc1)[C@H](C)OC2=O	< 5.00	< 5.00	
